This note sets out measurements from ChEMBL document CHEMBL2440040, “Synthesis of 4″-O-desosaminyl clarithromycin derivatives and their anti-bacterial activities” (2013).

Values after ≈ are worked out from the molar mass of the structure shown.

Holding throughout (format): functional
Test [1] relates to Staphylococcus aureus. Kind of test: Antibacterial activity against methicillin-sensitive Staphylococcus aureus ATCC 29213 by broth microdilution method. In short, it runs like this: (§1)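 Strains obtained from the Institute of Medicinal Biotechnology, Academy of Medical Sciences & Peking Union Medical College. MIC determined in vitro by broth microdilution following NCCLS recommendations.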
Background: In broth dilution the organism is exposed to a series of concentrations in liquid medium.

Test [2] concerns Streptococcus pneumoniae. Kind of test: Antibacterial activity against erythromycin-sensitive Streptococcus pneumoniae 12-8 by broth microdilution method. The essentials:
as §1

Test [3] relates to Streptococcus pyogenes. Put plainly: Antibacterial activity against erythromycin-resistant Streptococcus pyogenes 11-2 by broth microdilution method.
Test [4] deals with Streptococcus pneumoniae. Put plainly: Antibacterial activity against erythromycin-sensitive Streptococcus pneumoniae 12-4 by broth microdilution method.
Test [5] concerns Streptococcus pneumoniae. Kind of test: Antibacterial activity against erythromycin-sensitive Streptococcus pneumoniae 12-14 by broth microdilution method. The essentials:
as §1

In test [6] the test system is Staphylococcus epidermidis. Put plainly: Antibacterial activity against methicillin-resistant Staphylococcus epidermidis 12-4 by broth microdilution method.
For test [7], the system named is Streptococcus pyogenes. Kind of test: Antibacterial activity against erythromycin-sensitive Streptococcus pyogenes ATCC 19625 by broth microdilution method. In short, it runs like this: as §1
For test [8], the system named is Streptococcus pneumoniae. Put plainly: Antibacterial activity against erythromycin-sensitive Streptococcus pneumoniae 12-1 by broth microdilution method. In short, it runs like this: as §1
Test [9] concerns Streptococcus pneumoniae. Kind of test: Antibacterial activity against erythromycin-resistant Streptococcus pneumoniae 12-5 by broth microdilution method.
Test [10] has as its system Staphylococcus epidermidis. Kind of test: Antibacterial activity against methicillin-resistant Staphylococcus epidermidis 12-11 by broth microdilution method.
For test [11], the system named is Streptococcus pneumoniae. Kind of test: Antibacterial activity against erythromycin-resistant Streptococcus pneumoniae 12-6 by broth microdilution method.
The subject of test [12] is Staphylococcus epidermidis. Kind of test: Antibacterial activity against methicillin-sensitive Staphylococcus epidermidis 12-5 by broth microdilution method. In short, it runs like this:
as §1

Test [13] concerns Staphylococcus epidermidis. Put plainly: Antibacterial activity against methicillin-sensitive Staphylococcus epidermidis ATCC 12228 by broth microdilution method. In short, it runs like this:
as §1

Test [14] relates to Streptococcus pneumoniae. Kind of test: Antibacterial activity against erythromycin-sensitive Streptococcus pneumoniae 12-10 by broth microdilution method. In short, it runs like this:
as §1

The test system of test [15] is Staphylococcus epidermidis. Put plainly: Antibacterial activity against methicillin-sensitive Staphylococcus epidermidis 11-20 by broth microdilution method. The essentials: as §1
Test [16] relates to Staphylococcus aureus. Put plainly: Antibacterial activity against methicillin-sensitive Staphylococcus aureus 12-32 by broth microdilution method. In short, it runs like this: as §1
Test [17] relates to Staphylococcus aureus. Kind of test: Antibacterial activity against methicillin-resistant Staphylococcus aureus 12-31 by broth microdilution method.

Broadly, the MIC is the smallest concentration in the dilution series that meets the test's criterion for growth inhibition. Take `CC[C@H]1OC(=O)[C@H](C)[C@@H](O[C@H]2C[C@@](C)(OC)[C@@H](O[C@@H]3O[C@H](C)[C@@H](O)[C@H](N(C)C)[C@H]3O)[C@H](C)O2)[C@H](C)[C@@H](O[C@@H]2O[C@H](C)C[C@H](N(C)C)[C@H]2O)[C@@](C)(OC)C[C@@H](C)C(=O)[C@H](C)[C@@H](O)[C@]1(C)O`: the MIC with Staphylococcus aureus [1] was 4 µg/mL (≈ 4.34 µM); against Streptococcus pneumoniae [2], 2 µg/mL (≈ 2.17 µM); in the test on Streptococcus pyogenes [3], over 32 µg/mL; against Streptococcus pneumoniae [4], 16 µg/mL (≈ 17.4 µM); against Streptococcus pneumoniae [5], 4 µg/mL (≈ 4.34 µM); in [6] it was 4 µg/mL (≈ 4.34 µM). For the same compound, the MIC in the test on Streptococcus pyogenes [7] turned out to be 2 µg/mL (≈ 2.17 µM); against Streptococcus pneumoniae [8], 2 µg/mL (≈ 2.17 µM); against Streptococcus pneumoniae [9], 16 µg/mL (≈ 17.4 µM); in test [10], 2 µg/mL (≈ 2.17 µM); against Streptococcus pneumoniae [11], 32 µg/mL (≈ 34.7 µM); in test [12] it was 16 µg/mL (≈ 17.4 µM). Besides, the MIC in [13] was 16 µg/mL (≈ 17.4 µM); against Streptococcus pneumoniae [14], 2 µg/mL (≈ 2.17 µM); in [15], 8 µg/mL (≈ 8.68 µM); with Staphylococcus aureus [16] it was 16 µg/mL (≈ 17.4 µM); in the test with Staphylococcus aureus [17], over 32 µg/mL.

For `CC[C@H]1OC(=O)[C@H](C)[C@@H](O[C@H]2C[C@@](C)(OC)[C@@H](O[C@@H]3O[C@H](C)[C@@H](O)[C@H](N(C)C)[C@H]3OC(=O)c3ccccc3)[C@H](C)O2)[C@H](C)[C@@H](O[C@@H]2O[C@H](C)C[C@H](N(C)C)[C@H]2O)[C@@](C)(OC)C[C@@H](C)C(=O)/C(C)=C/[C@]1(C)O`, the MIC is over 32 µg/mL in the test with Staphylococcus aureus [1]; 16 µg/mL (≈ 15.9 µM) in the test on Streptococcus pneumoniae [2]; over 32 µg/mL in the test with Streptococcus pyogenes [3]; over 32 µg/mL in the test with Streptococcus pneumoniae [4]; over 32 µg/mL against Streptococcus pneumoniae [5]; over 32 µg/mL in [6]. The MIC in the test with Streptococcus pyogenes [7] is 1 µg/mL (≈ 0.993 µM); against Streptococcus pneumoniae [8], 1 µg/mL (≈ 0.993 µM); in the test on Streptococcus pneumoniae [9], over 32 µg/mL; in test [10], 32 µg/mL (≈ 31.8 µM); against Streptococcus pneumoniae [11], over 32 µg/mL; in [12], 32 µg/mL (≈ 31.8 µM). The MIC in test [13] was 32 µg/mL (≈ 31.8 µM); with Streptococcus pneumoniae [14] it was over 32 µg/mL; in test [15], over 32 µg/mL; with Staphylococcus aureus [16], over 32 µg/mL; against Staphylococcus aureus [17], over 32 µg/mL.
